Measured values published in publication PMC11436873 (Nature Communications, 2024).
Values after ≈ are worked out from the molar mass of the structure shown.

Columns and labels:
[1] = test system: C. parvum CpPDE1 Val900Ala; assay: HCT-8 cell growth assay, CRISPR CpPDE1 Val900Ala mutant parasite; format: cell-based; conditions: Cryptosporidium parvum, HCT-8, read-out: EC50, CpPDE1 V900A, HCT-8 cell growth assay
human PDE-V = conditions: read-out: IC50 for human PDE-V; cited from earlier work
HCT-8 cells = assay: host cell cytotoxicity, CellTiter AQueous; format: cell-based, human
Summary of the method: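 HCT-8 cells are grown in RPMI 1640 with 10% heat-inactivated FBS and penicillin/streptomycin at 37 °C, 5% CO2, used at passages 9–39. Confluent (>95%) monolayers get varying compound concentrations for 48 h. MTS reduction is read at 490 nm, blanked against trypsinised wells, and expressed as % viability versus DMSO. TC50 is curve-fitted; the selectivity index is the […].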

C. parvum [2] = assay: NOD SCID gamma mouse model of cryptosporidiosis, fecal parasite shedding by qPCR; format: in vivo; conditions: NSG mice
Summary of the method: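 Male NSG mice aged 4–5 weeks are infected with C. parvum oocysts. Oral gavage starts 7 (or 14) days post-infection and runs 7 days. Dosing stock in DMSO is diluted into 1% HPMC (5% DMSO final, 100 μL per dose), with a paromomycin control. Fecal shedding per mg feces is measured by qPCR at treatment start, at treatment end and one week later. n = 4 mice per group, mean and SEM.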

[3] = kinetic aqueous solubility
C. hominis Tu502 strain = assay: C. hominis growth in HCT-8 cells, same method; format: cell-based; conditions: Cryptosporidium hominis, HCT-8, read-out: C. hominis EC50
Summary of the method: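 TU502 oocysts, used within 1 month, excysted with 10 mM HCl (10 min, 37 °C) and then 2 mM sodium taurocholate in PBS (10 min, 16 °C). Material from 5500 oocysts/well was added to >95% confluent HCT-8 monolayers (passages 9–39, 37 °C, 5% CO2). Compound went in 3 h post-infection, with nitazoxanide as control. At 48 h, cells were fixed with paraformaldehyde and stained with fluorescein-Vicia villosa lectin plus Hoechst.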

C. parvum [4] = assay: Cryptosporidium rate-of-action assay in HCT-8 cells; format: cell-based, Cryptosporidium parvum; conditions: for parasite elimination in rate-of-action assay: nitazoxanide at EC90, highest tolerated concentration
Summary of the method: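 HCT-8 monolayers (>90% confluent) are infected with C. parvum sporozoites excysted with 10 mM HCl and then 2 mM taurocholate. […] Cells are fixed, stained with V. villosa lectin and Hoechst, and counted by epifluorescence. Counts are normalised to host nuclei and DMSO wells, then fitted to one-phase exponential decay. Four wells per condition.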

[5] = NSG mouse weights and tolerability during efficacy testing; format: in vivo, Mus musculus (NOD SCID gamma mice); conditions: 50 mpk twice daily, 7 days
hERG potassium channel = hERG potassium channel (Homo sapiens, UniProt Q12809); assay: hERG [3H]-dofetilide competitive binding; conditions: probe [3H]-dofetilide
Sequence of hERG potassium channel (Q12809 whole entry): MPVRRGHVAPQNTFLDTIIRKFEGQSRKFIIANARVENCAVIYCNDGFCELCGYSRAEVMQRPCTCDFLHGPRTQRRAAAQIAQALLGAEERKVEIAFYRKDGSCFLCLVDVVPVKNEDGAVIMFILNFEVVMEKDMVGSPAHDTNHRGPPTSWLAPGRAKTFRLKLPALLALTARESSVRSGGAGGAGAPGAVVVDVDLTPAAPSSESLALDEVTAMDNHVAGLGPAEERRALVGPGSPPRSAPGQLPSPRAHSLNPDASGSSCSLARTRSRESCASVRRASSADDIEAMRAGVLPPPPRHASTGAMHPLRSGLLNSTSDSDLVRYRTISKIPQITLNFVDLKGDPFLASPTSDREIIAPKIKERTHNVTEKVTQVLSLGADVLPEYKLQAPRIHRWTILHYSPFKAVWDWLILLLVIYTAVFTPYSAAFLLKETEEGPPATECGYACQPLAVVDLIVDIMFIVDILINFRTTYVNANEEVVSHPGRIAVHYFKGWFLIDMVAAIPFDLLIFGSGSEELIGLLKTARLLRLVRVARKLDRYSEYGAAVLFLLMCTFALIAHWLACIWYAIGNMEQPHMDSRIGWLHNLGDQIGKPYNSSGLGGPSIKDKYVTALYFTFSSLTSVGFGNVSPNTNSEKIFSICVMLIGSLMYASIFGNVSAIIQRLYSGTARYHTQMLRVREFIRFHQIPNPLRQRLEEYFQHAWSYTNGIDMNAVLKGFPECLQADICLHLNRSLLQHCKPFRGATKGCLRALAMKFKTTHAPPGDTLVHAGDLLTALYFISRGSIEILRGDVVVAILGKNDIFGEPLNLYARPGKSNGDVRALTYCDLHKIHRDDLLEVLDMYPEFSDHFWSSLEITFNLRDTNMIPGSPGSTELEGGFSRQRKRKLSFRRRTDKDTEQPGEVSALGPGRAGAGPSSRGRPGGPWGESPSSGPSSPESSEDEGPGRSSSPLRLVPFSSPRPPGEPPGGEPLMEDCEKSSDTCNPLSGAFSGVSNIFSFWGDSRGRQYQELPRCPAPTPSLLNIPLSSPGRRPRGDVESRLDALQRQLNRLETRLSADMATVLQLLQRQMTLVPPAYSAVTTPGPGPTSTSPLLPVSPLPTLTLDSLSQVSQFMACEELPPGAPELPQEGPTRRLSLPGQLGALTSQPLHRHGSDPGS

47 human targets = assay: Eurofins SafetyScan47 panel, whole panel; conditions: dose-response up to 30 μM
Cryptosporidium = conditions: cited from earlier work

Q: Which EC50 [1] does the source give for `CCCc1nn(C)c2c(=O)[nH]c(-c3cc(S(=O)(=O)N4CCN(C)CC4)ccc3OCC)nc12` [sildenafil] here?
A: Its EC50 is 14 µM.

Q: And the IC50 (human PDE-V)?
A: The IC50 was 0.0035 µM.

Q: Which results are given for `COc1ccc(CNc2nc(-c3ccc(C(=O)O)cc3)nc3c2c2ccccc2n3C)cc1Cl` [PDEi4]?
A: selectivity index (HCT-8 cells; HCT-8 TC50 vs C. parvum EC50): 100; efficacy, 7-day dosing (C. parvum [2]; 50 mpk twice daily oral): no significant effect; solubility kinetic at 2 h ([3]; PBS, pH 7.4, aqueous buffer, kinetic from dmso stock): 21 µM (≈ 9.93 µg/mL)

Q: For `CCc1nn(C)c2nc(-c3ccc(C(=O)O)cc3)nc(NCc3ccc(F)cc3)c12` [PDEi5, 4-(3-ethyl-4-((4-fluorobenzyl)amino)-1-methyl-1H-pyrazolo[3,4-d]pyrimidin-6-yl)benzoic acid], which EC50 (C. hominis Tu502 strain) is on record?
A: The EC50 was 4.7 µM.

Q: And the “time required for 99.9% parasite reduction” value (C. parvum [4]; in the absence of host immune help)?
A: Its value is ~ 107 h.

Q: What about the “toxicity to the HCT-8 cell line” value (HCT-8 cells; 100 μM, highest concentration tested) of the same molecule?
A: Its value is “non-toxic”.

Q: And the “reduction of parasite shedding after 7 days of treatment” value (C. parvum [2]; 50 mpk twice daily oral)?
A: Its value is ~ 99%.

Q: What about the relapse after treatment (C. parvum [2]; after 7-day dosing) of the same molecule?
A: The relapse after treatment was “infection relapsed within a week of stopping treatment”.

Q: And the “fall of mean mouse weight in the final days of treatment” value [5]?
A: Its value is ~ 5%.

Q: What about the inhibition at 10 µM (hERG potassium channel) of the same molecule?
A: Its inhibition at 10 µM is -14.7%.

Q: What about the “SafetyScan47 EC50/IC50 for 45 of 47 targets” value (47 human targets) of the same molecule?
A: The value was greater than 30 µM.

Q: What about the solubility kinetic ([3]; aqueous solution, pH 7.4) of the same molecule?
A: The solubility kinetic was 200 µM (≈ 81.1 µg/mL).

Q: Which “parasite elimination in rate-of-action assay” value (C. parvum [4]) does the source give for `CC(=O)Oc1ccccc1C(=O)Nc1ncc([N+](=O)[O-])s1` [nitazoxanide] here?
A: The value was “no nitazoxanide-dependent parasite elimination occurred”.

Q: What about the “parasite elimination in rate-of-action assay” value (C. parvum [4]; listed as NTZ) of the same molecule?
A: Its value is “No exponential decay curve could be fit”.

Q: What about the “effectiveness in AIDS patients” value (Cryptosporidium) of the same molecule?
A: Its value is “equivalent to a placebo”.

Q: And the effectiveness in children (Cryptosporidium)?
A: Its effectiveness in children is ~ 56%.
